Published values collected from several papers.
Compare with care: the assays were run in different laboratories. pKi: −log10 of the molar value.
lecA: PA-I galactophilic lectin (lecA, Pseudomonas aeruginosa, UniProt Q05097)
Chymotrypsinogen A: Chymotrypsinogen A (Bos taurus, UniProt P00766)

Structure (SMILES) | target | effect on | action | method | pH | pKi
O=C(CCCCn1cc(CCN2CCN(c3cc4c(cc3F)c(=O)c(C(=O)O)cn4C3CC3)CC2)nn1)Nc1ccc(S[C@@H]2O[C@H](CO)[C@H](O)[C@H](O)[C@H]2O)cc1 | lecA | ligand displacement |  | FP |  | 5.57
CCn1c(-c2nc3cc(C(=O)N4CCC[C@@H](N)C4)cc(OC)c3n2C)cc2cccnc21 | Protein-arginine deiminase type-3 (PADI3, Homo sapiens, UniProt Q9ULW8) | enzyme activity | inhibitor |  |  | 3.03
[N-]=[N+]=NCCC(=O)Nc1ccc(S[C@@H]2O[C@H](CO)[C@H](O)[C@H](O)[C@H]2O)cc1 | lecA | ligand displacement |  | FP |  | 5.40
NC(=O)C1=CN([C@@H]2O[C@H](COP(=O)(O)OP(=O)(O)OC[C@H]3O[C@@H](n4cnc5c(N)ncnc54)[C@H](O)[C@@H]3O)[C@@H](O)[C@H]2O)C=CC1 | ADH1 (Saccharomyces cerevisiae, UniProt P00330, W83R) | enzyme activity | inhibitor |  |  | 4.62
O=[N+]([O-])c1ccc(O[C@@H]2O[C@H](CO)[C@H](O)[C@H](O)[C@H]2O)cc1 | lecA | ligand displacement |  | FP |  | 4.57
C/C(=C\C(=O)OCCCCCCCCC(=O)O)C[C@@H]1OC[C@H](C[C@@H]2O[C@H]2[C@@H](C)[C@H](C)O)[C@@H](O)[C@H]1O | Isoleucine--tRNA ligase (ileS, Escherichia coli K-12, UniProt P00956) | enzyme activity | inhibitor | absorbance |  | 9.10
CCCC[C@H](NC(=O)[C@H](CCC(N)=O)NC(=O)[C@H](CO)NC(=O)[C@H](C)NC(=O)CCCCCN)C(=O)N[C@@H](CCCBr)B(O)O | Chymotrypsinogen A | enzyme activity | inhibitor | fluorescence |  | 6.78
c1cc2c(cc1C1CCCCC1)c1c3n2CCNC3CCC1 (centres unmarked) | Amine oxidase [flavin-containing] A (Maoa, Rattus norvegicus, UniProt P21396) | enzyme activity | inhibitor |  | pH 7.5 | 5.44
CCCC[C@H](NC(=O)[C@H](CCC(N)=O)NC(=O)[C@H](CO)NC(=O)C[C@@H](Cc1ccc2ccccc2c1)NC(=O)CCCCCN)C(=O)N[C@@H](Cc1ccccc1)B(O)O | Chymotrypsinogen A | enzyme activity | inhibitor | fluorescence |  | 8.14
OCC(F)(F)F | ADH1 (Saccharomyces cerevisiae, UniProt P00330, W55R) | enzyme activity | inhibitor |  |  | 1.13
CCCC[C@H](NC(=O)[C@H](CCC(N)=O)NC(=O)[C@H](CO)NC(=O)CCCCCN)C(=O)N[C@@H](Cc1ccccc1)B(O)O | Chymotrypsinogen A | enzyme activity | inhibitor | fluorescence |  | 8.42
O=C(CCCn1cc(CN2CCN(c3cc4c(cc3F)c(=O)c(C(=O)O)cn4C3CC3)CC2)nn1)Nc1ccc(S[C@@H]2O[C@H](CO)[C@H](O)[C@H](O)[C@H]2O)cc1 | lecA | ligand displacement |  | FP |  | 5.52
CCCC[C@H](NC(=O)[C@H](CCC(N)=O)NC(=O)[C@H](CO)NC(=O)[C@H](Cc1ccccc1)NC(=O)CCCCCN)C(=O)N[C@@H](CCCBr)B(O)O | Chymotrypsinogen A | enzyme activity | inhibitor | fluorescence |  | 6.24
O=C(CCCCn1cc(CN2CCN(c3cc4c(cc3F)c(=O)c(C(=O)O)cn4C3CC3)CC2)nn1)Nc1ccc(S[C@@H]2O[C@H](CO)[C@H](O)[C@H](O)[C@H]2O)cc1 | lecA | ligand displacement |  | FP |  | 5.49
